# Measurements: ChEMBL document CHEMBL1142958, “Carboxylated, heteroaryl-substituted chalcones as inhibitors of vascular cell adhesion molecule-1 expression for use in chronic inflammatory diseases” (J Med Chem, 2007)
# Calls of active or inactive are those of the source. The rule behind the calls is not given here.
# What was measured:
# [1] = Inhibition of TNF-alpha-induced VCAM1 expression in HPAECs; type: functional, Homo sapiens
# Procedure, shortened: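 Cells were seeded to reach 90–95% confluency the next day. They were stimulated with TNF-α (1 ng/mL) ± compound (final DMSO 0.25%) for about 16 h and scored visually for toxicity. Cell-surface VCAM-1 was measured by anti-VCAM-1 (0.25 µg/mL, 30 min, 37 °C), then HRP anti-mouse IgG and TMB, read at OD 450 nm. IC50 is relative to the TNF-only response; mean of ≥3 determinations.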
# [2] = test system: Mus musculus; assay: Inhibition of airway eosinophilia in BALF in sc dosed ovalbumin-sensitized/challenged Balb/C mouse model of allergic airway inflammation after 14 days; type: functional, organism-based
# Procedure, shortened: (§1)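 Male Balb/C mice, 5–6 weeks old, were sensitized i.p. with ovalbumin (8 µg) emulsified in aluminum hydroxide (1 mg) per mouse. They were then dosed s.c. in 2% Cremophor at 150, 100 or 50 mg/kg bid on days 11–13 and once on day 14. On day 14 lungs were lavaged (DMEM/F-12 + 5% FBS). Eosinophils were expressed as % of ≥300 Diff Quik-stained cytospin cells. Dexamethasone 3 mg/kg i.p. served as positive control.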
# [3] = test system: Mus musculus; assay: Reduction of eosinophil level in BALF in ovalbumin-sensitized/challenged Balb/C mouse model of allergic airway inflammation at 150 mg/kg, sc after 14 days; type: functional; design: scale not given: the % may be the effect or the level left; details: route subcutaneous; procedure, shortened: as §1
# [4] = test system: Mus musculus; assay: Reduction of eosinophil level in BALF in ovalbumin-sensitized/challenged Balb/C mouse model of allergic airway inflammation at 100 mg/kg, po after 14 days; type: functional; design: scale not given: the % may be the effect or the level left
# [5] = test system: Mus musculus; assay: Reduction of eosinophil level in BALF in ovalbumin-sensitized/challenged Balb/C mouse model of allergic airway inflammation at 50 mg/kg, sc after 14 days; type: functional; design: scale not given: the % may be the effect or the level left; details: route subcutaneous; procedure, shortened: as §1
# [6] = Plasma concentration in ovalbumin-sensitized/challenged Balb/C mouse model of allergic airway inflammation at 100 mg/kg, sc after 14 days; type: ADME, organism-based; design: dose 100 mg/kg, route subcutaneous
# Procedure, shortened: (§2)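 Ovalbumin/alum-sensitized male Balb/C mice received s.c. doses in 2% Cremophor, bid on days 11–13 and once on day 14. Blood for plasma drug level was collected at euthanasia on day 14, 2–3 h after the final dose.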
# [7] = Plasma concentration in ovalbumin-sensitized/challenged Balb/C mouse model of allergic airway inflammation at 50 mg/kg, sc after 14 days; type: ADME, organism-based; design: dose 50 mg/kg, route subcutaneous; procedure, shortened: as §2
# [8] = Plasma concentration in ovalbumin-sensitized/challenged Balb/C mouse model of allergic airway inflammation at 150 mg/kg, sc after 14 days; type: ADME, organism-based; design: dose 150 mg/kg, route subcutaneous; procedure, shortened: as §2
# [9] = test system: Mus musculus; assay: Activity in sc dosed ovalbumin-sensitized/challenged Balb/C mouse model of allergic asthma assessed as reduction of elevated lung mRNA levels of Th2 cytokines after 14 days; type: functional, organism-based
# [10] = species: Homo sapiens; assay: Inhibition of TNF-alpha-induced MCP1 expression in HPAECs; type: functional
# [11] = test system: Mus musculus; assay: Activity in sc dosed ovalbumin-sensitized/challenged Balb/C mouse model of allergic asthma by measuring reduced IgE levels after 14 days; type: functional, organism-based
# [12] = species: Rattus norvegicus; assay: Inhibition of paw swelling in rat adjuvant arthritis model; type: functional, organism-based
# [13] = test system: Mus musculus; assay: Reduction of airway hyperresponsiveness in sc dosed ovalbumin-sensitized/challenged Balb/C mouse model of allergic asthma after 14 days; type: functional, organism-based
# [14] = test system: PBMC; assay: Inhibition of LPS-induced IL1-beta secretion in HPBMCs at 5 uM; type: functional, cell-based; details: Homo sapiens
# [15] = species: Homo sapiens; assay: Inhibition of TNF-alpha-induced E-selectin expression in HPAECs; type: functional
# [16] = species: Rattus norvegicus; assay: Inhibition of splenomegaly in rat adjuvant arthritis model; type: functional, organism-based
# [17] = test system: Mus musculus; assay: Inhibition of tissue eosinophilia in sc dosed ovalbumin-sensitized/challenged Balb/C mouse model of allergic asthma after 14 days; type: functional, organism-based
IC50 [1] [nM],SMILES,further results
6500,COCCOCCOc1cc(OC)c(/C=C/C(=O)c2ccc(C(=O)O)cc2)cc1-c1cccs1,
3800,COc1cc(OC)c(-c2cccs2)cc1/C=C/C(=O)c1ccc(C(=O)O)cc1,
500,CONC(=O)c1ccc(C(=O)/C=C/c2cc(-c3cc4ccccc4s3)c(OC)cc2OC)cc1,
900,COc1cc(OC)c(-c2cc3ccccc3[nH]2)cc1/C=C/C(=O)c1ccc(C(=O)O)cc1,Activity [2]: Dose-dependent effect; Activity [3]: 81%; Activity [4]: 43%; Activity [5]: 55%; concentration at 336 h [6]: 14 µM; concentration at 336 h [7]: 10 µM; concentration at 336 h [8]: 19 µM
1300,COCCOCCOc1cc(OC)c(-c2cccs2)cc1/C=C/C(=O)c1ccc(C(=O)O)cc1,
1700,COc1cc(OC)c(-c2cc3ccccc3s2)cc1/C=C/C(=O)c1ccc(C(=O)NC(=O)C(C)C)cc1,
3100,CCOC(=O)c1ccc(C(=O)/C=C/c2cc(-c3cc4ccccc4s3)c(OC)cc2OC)cc1,
900,COc1cc(OCCCN2CCOCC2)c(/C=C/C(=O)c2ccc(C(=O)O)cc2)cc1-c1cccs1,
200,COc1cc(OC)c(-c2cc3ccccc3s2)cc1/C=C/C(=O)c1ccc(C(N)=O)cc1,
600,COc1cc(OC)c(-c2cc3ccccc3s2)cc1/C=C/C(=O)c1ccc(C(=O)O)cc1,Activity [2]: Dose-dependent effect; Activity [9]: Active; Activity [10]: Active; Activity [11]: Active; Activity [12]: Dose-dependent effect; Activity [13]: Active; Activity [14]: Active; Activity [15]: Active; Activity [16]: Dose-dependent effect; Activity [17]: Dose-dependent effect
1200,COc1cc(OC)c(-c2cc3ccccc3n2C(=O)OC(C)(C)C)cc1/C=C/C(=O)c1ccc(C(=O)O)cc1,
1000,COc1cc(OC)c(-c2ccc(C)s2)cc1/C=C/C(=O)c1ccc(C(=O)O)cc1,
2100,COc1cc(OC)c(-c2ccsc2)cc1/C=C/C(=O)c1ccc(C(=O)O)cc1,
22000,CCc1cc(/C=C/C(=O)c2ccc(C(=O)O)cc2)c(OC)cc1OC,
800,COc1cc(OCCN2CCOCC2)c(/C=C/C(=O)c2ccc(C(=O)O)cc2)cc1-c1cccs1,
4400,COc1cc(OC)c(-c2nc3ccccc3[nH]2)cc1/C=C/C(=O)c1ccc(C(=O)O)cc1,
41000,COc1cc(OCC(CO)CO)c(-c2cccs2)cc1/C=C/C(=O)c1ccc(C(=O)O)cc1,
800,COc1cc(OC)c(-c2cc3ccccc3s2)cc1/C=C/C(=O)c1ccc(C(=O)NCCN2CCOCC2)cc1,
4900,CCOc1cc(OC)c(/C=C/C(=O)c2ccc(C(=O)O)cc2)cc1-c1cccs1,
4000,COCCOCCOCCOc1cc(OC)c(-c2cccs2)cc1/C=C/C(=O)c1ccc(C(=O)O)cc1,
2500,COc1cc(OC)c(-c2csc(C)n2)cc1/C=C/C(=O)c1ccc(C(=O)O)cc1,
300,COc1cc(OC)c(-c2cc3ccccc3o2)cc1/C=C/C(=O)c1ccc(C(=O)O)cc1,
21000,COc1cc(OCC(CO)CO)c(/C=C/C(=O)c2ccc(C(=O)O)cc2)cc1-c1cccs1,
3100,COc1ccc(-c2cccs2)cc1/C=C/C(=O)c1ccc(C(=O)O)cc1,
6000,COc1cc(OCC(=O)N2CCOCC2)c(/C=C/C(=O)c2ccc(C(=O)O)cc2)cc1-c1cccs1,
4200,COc1cc(OC)c(-c2cccs2)cc1/C=C/C(=O)c1cccc(C(=O)O)c1,
800,COc1cc(OC)c(-c2cc3ccccc3s2)cc1/C=C/C(=O)c1ccc(C(=O)NC(C)=O)cc1,
8600,COc1cc(OC)c(-c2cccs2)cc1/C=C/C(=O)c1ccccc1C(=O)O,
